Legend:
Conditions in all cases: stereoisomer not certain
UniProt Q8VGC6 = biological target: T1, UniProt Q8VGC6
T1 sequence (whole entry): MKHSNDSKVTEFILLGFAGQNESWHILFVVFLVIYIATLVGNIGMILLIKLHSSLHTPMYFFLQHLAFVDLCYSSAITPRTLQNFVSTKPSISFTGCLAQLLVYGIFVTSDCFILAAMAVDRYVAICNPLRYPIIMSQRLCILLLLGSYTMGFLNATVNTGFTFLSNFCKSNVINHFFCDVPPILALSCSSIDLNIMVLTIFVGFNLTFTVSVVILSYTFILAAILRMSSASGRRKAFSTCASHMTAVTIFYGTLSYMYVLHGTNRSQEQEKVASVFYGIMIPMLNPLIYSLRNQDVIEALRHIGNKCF
In short: (§1)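 Each entry records the cell line, G-protein, co-transfected protein and tags used. Methods varied with the source, often transient luciferase assays in mammalian cell lines. A receptor–molecule pair is called responsive (active) if the original authors judged its signal statistically different from baseline and non-responsive (inactive) otherwise.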

UniProt Q8VGD7 = biological target: T2, UniProt Q8VGD7
T2 sequence (whole entry): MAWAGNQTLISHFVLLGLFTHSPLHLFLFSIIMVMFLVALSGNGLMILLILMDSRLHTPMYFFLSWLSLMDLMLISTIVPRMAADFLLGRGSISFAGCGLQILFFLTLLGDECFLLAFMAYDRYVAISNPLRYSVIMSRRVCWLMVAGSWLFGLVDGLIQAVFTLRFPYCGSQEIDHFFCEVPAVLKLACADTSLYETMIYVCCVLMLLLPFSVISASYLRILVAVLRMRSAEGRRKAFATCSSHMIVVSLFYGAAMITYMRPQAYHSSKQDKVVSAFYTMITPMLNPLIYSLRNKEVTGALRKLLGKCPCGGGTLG
In short: as §1

UniProt Q8VGH1 = biological target: T3, UniProt Q8VGH1
T3 sequence (whole entry): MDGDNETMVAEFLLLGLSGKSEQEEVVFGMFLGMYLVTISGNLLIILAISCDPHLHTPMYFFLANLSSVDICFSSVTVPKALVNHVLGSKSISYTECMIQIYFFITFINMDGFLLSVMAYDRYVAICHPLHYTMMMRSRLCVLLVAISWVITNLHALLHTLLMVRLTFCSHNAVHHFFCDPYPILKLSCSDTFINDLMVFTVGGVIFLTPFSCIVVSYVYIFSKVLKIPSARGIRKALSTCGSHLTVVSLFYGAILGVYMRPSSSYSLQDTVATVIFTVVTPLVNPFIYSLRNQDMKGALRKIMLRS
In short: as §1

UniProt Q8VGJ1 = biological target: T4, UniProt Q8VGJ1
T4 sequence (whole entry): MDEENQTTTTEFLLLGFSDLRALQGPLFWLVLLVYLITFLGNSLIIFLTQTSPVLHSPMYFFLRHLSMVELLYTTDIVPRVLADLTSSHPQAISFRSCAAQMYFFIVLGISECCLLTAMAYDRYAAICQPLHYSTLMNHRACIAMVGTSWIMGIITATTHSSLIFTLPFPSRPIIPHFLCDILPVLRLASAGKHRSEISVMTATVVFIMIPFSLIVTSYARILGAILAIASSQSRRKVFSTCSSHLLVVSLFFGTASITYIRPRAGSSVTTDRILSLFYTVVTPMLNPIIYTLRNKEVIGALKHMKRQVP
In short: as §1

UniProt Q8VGJ3 = biological target: T5, UniProt Q8VGJ3
T5 sequence (whole entry): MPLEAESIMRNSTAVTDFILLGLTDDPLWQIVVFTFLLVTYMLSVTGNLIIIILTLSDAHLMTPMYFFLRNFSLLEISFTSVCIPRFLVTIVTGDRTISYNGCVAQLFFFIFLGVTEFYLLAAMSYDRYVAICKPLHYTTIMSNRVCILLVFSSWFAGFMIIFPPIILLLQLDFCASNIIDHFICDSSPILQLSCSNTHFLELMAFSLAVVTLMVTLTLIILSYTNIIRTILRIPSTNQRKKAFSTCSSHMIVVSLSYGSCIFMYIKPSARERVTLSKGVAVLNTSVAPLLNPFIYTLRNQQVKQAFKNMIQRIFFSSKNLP
In short: as §1

UniProt Q8VGJ5 = biological target: T6, UniProt Q8VGJ5
T6 sequence (whole entry): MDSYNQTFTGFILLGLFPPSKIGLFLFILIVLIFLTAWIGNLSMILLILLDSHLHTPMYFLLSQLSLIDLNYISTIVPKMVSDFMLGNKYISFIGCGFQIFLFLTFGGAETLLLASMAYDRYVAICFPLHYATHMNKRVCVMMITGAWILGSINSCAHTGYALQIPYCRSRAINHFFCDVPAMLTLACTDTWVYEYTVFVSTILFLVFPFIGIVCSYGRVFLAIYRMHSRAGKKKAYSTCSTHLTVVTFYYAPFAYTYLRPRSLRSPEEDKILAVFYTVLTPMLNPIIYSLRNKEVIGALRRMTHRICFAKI
In short: as §1

UniProt Q8VGL0 = biological target: T7, UniProt Q8VGL0
T7 sequence (whole entry): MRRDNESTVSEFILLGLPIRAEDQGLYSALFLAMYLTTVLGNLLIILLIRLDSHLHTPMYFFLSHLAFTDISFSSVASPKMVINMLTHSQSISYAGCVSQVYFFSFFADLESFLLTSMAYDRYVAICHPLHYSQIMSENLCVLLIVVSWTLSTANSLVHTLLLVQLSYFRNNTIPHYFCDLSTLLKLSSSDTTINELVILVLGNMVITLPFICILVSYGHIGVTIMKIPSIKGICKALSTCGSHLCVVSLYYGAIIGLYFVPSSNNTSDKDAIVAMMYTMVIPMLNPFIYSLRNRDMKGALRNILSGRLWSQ
In short: as §1

UniProt Q8VGL7 = biological target: T8, UniProt Q8VGL7
T8 sequence (whole entry): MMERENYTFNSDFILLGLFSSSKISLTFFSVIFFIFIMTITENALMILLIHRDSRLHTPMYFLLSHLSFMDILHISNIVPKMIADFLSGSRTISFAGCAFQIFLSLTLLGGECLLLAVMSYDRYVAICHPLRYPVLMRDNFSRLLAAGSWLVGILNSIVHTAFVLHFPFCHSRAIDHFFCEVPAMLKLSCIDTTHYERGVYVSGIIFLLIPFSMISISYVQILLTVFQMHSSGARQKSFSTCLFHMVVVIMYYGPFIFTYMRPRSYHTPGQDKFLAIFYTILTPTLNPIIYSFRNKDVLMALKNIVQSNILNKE
In short: as §1

UniProt Q8VGM2 = biological target: T9, UniProt Q8VGM2
T9 sequence (whole entry): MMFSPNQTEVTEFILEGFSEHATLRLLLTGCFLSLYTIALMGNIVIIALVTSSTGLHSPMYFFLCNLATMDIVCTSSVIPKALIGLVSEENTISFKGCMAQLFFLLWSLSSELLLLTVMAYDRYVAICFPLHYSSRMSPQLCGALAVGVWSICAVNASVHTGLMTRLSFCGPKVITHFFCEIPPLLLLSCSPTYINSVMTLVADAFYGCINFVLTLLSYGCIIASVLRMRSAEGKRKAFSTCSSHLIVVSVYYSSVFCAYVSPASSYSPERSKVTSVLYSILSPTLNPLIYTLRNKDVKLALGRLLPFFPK
In short: as §1

UniProt Q8VGP6 = biological target: T10, UniProt Q8VGP6
T10 sequence (whole entry): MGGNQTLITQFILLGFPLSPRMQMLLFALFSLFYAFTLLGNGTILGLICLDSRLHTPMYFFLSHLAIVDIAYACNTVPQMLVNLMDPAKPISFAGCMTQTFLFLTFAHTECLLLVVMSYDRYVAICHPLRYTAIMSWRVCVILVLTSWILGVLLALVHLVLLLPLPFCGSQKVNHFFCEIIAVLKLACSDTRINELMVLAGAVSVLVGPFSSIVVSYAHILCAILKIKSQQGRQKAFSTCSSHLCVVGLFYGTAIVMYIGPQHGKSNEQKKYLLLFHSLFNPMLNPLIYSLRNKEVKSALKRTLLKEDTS
In short: as §1

UniProt Q8VGQ3 = biological target: T11, UniProt Q8VGQ3
T11 sequence (whole entry): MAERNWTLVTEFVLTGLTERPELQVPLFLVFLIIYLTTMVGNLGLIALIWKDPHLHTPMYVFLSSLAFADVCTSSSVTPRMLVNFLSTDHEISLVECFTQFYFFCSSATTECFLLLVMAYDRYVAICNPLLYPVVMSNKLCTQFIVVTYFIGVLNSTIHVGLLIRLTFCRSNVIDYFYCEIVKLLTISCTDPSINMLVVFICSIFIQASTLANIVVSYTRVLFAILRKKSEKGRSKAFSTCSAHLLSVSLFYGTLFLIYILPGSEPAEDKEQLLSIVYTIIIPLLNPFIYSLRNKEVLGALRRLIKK
In short: as §1

UniProt Q8VGT4 = biological target: T12, UniProt Q8VGT4
T12 sequence (whole entry): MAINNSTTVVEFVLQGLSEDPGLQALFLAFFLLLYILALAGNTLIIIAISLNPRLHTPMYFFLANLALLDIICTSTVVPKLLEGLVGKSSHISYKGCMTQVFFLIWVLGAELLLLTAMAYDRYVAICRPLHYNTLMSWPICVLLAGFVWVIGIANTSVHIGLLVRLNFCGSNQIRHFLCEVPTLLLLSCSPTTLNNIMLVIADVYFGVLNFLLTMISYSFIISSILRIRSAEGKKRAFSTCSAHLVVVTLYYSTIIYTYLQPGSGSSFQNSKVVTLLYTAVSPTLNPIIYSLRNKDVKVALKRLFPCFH
In short: as §1

UniProt Q8VGU3 = biological target: T13, UniProt Q8VGU3
T13 sequence (whole entry): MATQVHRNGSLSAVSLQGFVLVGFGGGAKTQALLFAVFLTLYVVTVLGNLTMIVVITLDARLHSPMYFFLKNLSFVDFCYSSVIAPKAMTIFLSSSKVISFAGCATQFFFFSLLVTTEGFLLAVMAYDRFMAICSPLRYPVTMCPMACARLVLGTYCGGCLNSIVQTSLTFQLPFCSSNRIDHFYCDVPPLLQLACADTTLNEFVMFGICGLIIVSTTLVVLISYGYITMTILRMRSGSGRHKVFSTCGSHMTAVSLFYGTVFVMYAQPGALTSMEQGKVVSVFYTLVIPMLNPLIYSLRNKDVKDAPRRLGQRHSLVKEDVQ
In short: as §1

UniProt Q8VGV1 = biological target: T14, UniProt Q8VGV1
T14 sequence (whole entry): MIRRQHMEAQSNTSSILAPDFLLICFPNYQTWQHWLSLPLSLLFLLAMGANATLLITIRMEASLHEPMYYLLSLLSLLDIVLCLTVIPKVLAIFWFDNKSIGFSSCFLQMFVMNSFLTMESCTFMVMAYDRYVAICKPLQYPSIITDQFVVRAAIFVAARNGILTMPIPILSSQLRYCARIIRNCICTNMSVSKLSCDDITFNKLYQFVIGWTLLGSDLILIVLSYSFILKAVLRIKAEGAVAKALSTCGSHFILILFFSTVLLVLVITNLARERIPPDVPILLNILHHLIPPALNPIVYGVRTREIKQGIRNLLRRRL
In short: as §1

UniProt Q8VGV7 = biological target: T15, UniProt Q8VGV7
T15 sequence (whole entry): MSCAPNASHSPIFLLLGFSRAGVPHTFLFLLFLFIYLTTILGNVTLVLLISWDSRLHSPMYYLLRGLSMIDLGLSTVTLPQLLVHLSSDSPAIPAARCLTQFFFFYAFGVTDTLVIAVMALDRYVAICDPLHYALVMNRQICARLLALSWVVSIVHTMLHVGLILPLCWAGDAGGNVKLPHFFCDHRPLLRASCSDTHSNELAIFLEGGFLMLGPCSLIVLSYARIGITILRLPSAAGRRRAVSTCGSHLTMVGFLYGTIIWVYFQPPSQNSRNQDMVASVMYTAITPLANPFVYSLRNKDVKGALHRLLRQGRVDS
In short: as §1

UniProt Q8VGX3 = biological target: T16, UniProt Q8VGX3
T16 sequence (whole entry): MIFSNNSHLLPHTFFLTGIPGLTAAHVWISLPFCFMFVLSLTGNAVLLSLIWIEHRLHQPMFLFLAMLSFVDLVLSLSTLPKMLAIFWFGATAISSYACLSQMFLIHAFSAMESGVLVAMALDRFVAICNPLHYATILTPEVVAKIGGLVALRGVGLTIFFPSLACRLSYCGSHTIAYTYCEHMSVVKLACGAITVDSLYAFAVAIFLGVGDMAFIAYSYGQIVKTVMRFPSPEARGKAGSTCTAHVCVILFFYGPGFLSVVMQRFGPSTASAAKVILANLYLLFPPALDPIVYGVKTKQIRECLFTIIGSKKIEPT
In short: as §1

UniProt Q8VGX5 = biological target: T17, UniProt Q8VGX5
T17 sequence (whole entry): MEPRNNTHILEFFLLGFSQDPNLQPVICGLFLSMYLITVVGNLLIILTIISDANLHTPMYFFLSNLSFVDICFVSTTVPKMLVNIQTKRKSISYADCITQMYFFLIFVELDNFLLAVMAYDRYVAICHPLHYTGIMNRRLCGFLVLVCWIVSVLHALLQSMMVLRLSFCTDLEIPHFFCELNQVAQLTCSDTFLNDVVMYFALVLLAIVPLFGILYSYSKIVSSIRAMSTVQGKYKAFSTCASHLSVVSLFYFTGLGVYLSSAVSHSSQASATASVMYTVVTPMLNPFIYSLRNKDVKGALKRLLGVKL
In short: as §1

UniProt Q8VGW5 = biological target: T18, UniProt Q8VGW5
T18 sequence (whole entry): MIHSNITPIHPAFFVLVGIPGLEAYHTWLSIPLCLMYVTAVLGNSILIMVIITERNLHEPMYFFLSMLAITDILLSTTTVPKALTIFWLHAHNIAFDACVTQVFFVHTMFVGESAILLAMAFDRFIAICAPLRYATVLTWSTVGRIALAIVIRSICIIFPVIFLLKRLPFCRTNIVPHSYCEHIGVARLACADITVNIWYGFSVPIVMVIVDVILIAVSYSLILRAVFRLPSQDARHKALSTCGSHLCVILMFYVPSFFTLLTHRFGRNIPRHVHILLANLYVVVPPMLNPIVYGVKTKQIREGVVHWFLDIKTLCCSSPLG
In short: as §1

Measured: odorant receptor agonist call

CC(C)=CCCC(C)CCO (stereo not given)
active: UniProt Q8VGC6 | UniProt Q8VGL0
not listed: UniProt Q8VGW5
inactive: all other assays above

CCCCCOC(=O)CC
inactive: UniProt Q8VGC6 | UniProt Q8VGJ3 | UniProt Q8VGL0 | UniProt Q8VGU3 | UniProt Q8VGV7 | UniProt Q8VGX3 | UniProt Q8VGX5

CC(C)=C1CCC(C)CC1=O (stereo not given)
active: UniProt Q8VGX5
inactive: UniProt Q8VGC6 | UniProt Q8VGJ3 | UniProt Q8VGL0 | UniProt Q8VGU3 | UniProt Q8VGV7 | UniProt Q8VGX3

CCCCCCCC(=O)[O-].[H+]
active: UniProt Q8VGV1
not listed: UniProt Q8VGJ3 | UniProt Q8VGU3 | UniProt Q8VGV7 | UniProt Q8VGX3
inactive: all other assays above
